Test results published in ChEMBL document CHEMBL2311425, “Histone deacetylase (HDAC) inhibitors with a novel connecting unit linker region reveal a selectivity profile for HDAC4 and HDAC5 with improved activity against chemoresistant cancer cells” (J Med Chem, 2013).

What was measured:
[1] = tested on: CAL-27; experiment: Potentiation of 45 uM cisplatin-induced toxicity in 1 uM cisplatin resistant human CAL27 cells at 1 uM pretreated for 48 hrs followed by 1 uM cisplatin treatment by MTT assay; format: functional
[2] = tested on: MDA-MB-231; experiment: Potentiation of 5 uM cisplatin-induced toxicity in 1 uM cisplatin resistant human MDA-MB-231 cells at 0.5 uM pretreated for 48 hrs followed by 1 uM cisplatin treatment by MTT assay; format: functional
[3] = tested on: MDA-MB-231; experiment: Potentiation of […] cisplatin-induced toxicity in 1 uM cisplatin resistant human MDA-MB-231 cells at 1 uM pretreated for 48 hrs followed by 1 uM cisplatin treatment by MTT assay; format: functional
[4] = tested on: CAL-27; experiment: Potentiation of 2.5 uM cisplatin-induced toxicity in 1 uM cisplatin resistant human CAL27 cells at 0.5 uM pretreated for 48 hrs followed by 1 uM cisplatin treatment by MTT assay; format: functional
[5] = tested on: CAL-27; experiment: Potentiation of 5 uM cisplatin-induced toxicity in 1 uM cisplatin resistant human CAL27 cells at 1 uM pretreated for 48 hrs followed by 1 uM cisplatin treatment by MTT assay; format: functional
[6] = tested on: KYSE-510; experiment: Potentiation of 3.16 uM cisplatin-induced toxicity in 0.5 uM cisplatin resistant human KYSE-510 cells at 1.5 uM pretreated for 48 hrs followed by 0.5 uM cisplatin treatment by MTT assay; format: functional
[7] = tested on: A2780; experiment: Potentiation of 20 uM cisplatin-induced toxicity in 5 uM cisplatin resistant human A2780 cells at 1.5 uM pretreated for 48 hrs followed by 5 uM cisplatin treatment by MTT assay; format: functional
[8] = tested on: A2780; experiment: Potentiation of 1 uM cisplatin-induced toxicity in 5 uM cisplatin resistant human A2780 cells at 1.5 uM pretreated for 48 hrs followed by 5 uM cisplatin treatment by MTT assay; format: functional
[9] = target: Histone deacetylase; experiment: Inhibition of HDAC in cisplatin sensitive human MDA-MB-231 cells after 18 hrs by fluorescence assay; format: cell-based
[10] = tested on: CAL-27; experiment: Potentiation of 1 uM cisplatin-induced toxicity in 1 uM cisplatin resistant human CAL27 cells at 0.25 uM pretreated for 48 hrs followed by 1 uM cisplatin treatment by MTT assay; format: functional
[11] = tested on: CAL-27; experiment: Potentiation of 10 uM cisplatin-induced toxicity in 1 uM cisplatin resistant human CAL27 cells at 1.5 uM pretreated for 48 hrs followed by 1 uM cisplatin treatment by MTT assay; format: functional
[12] = tested on: CAL-27; experiment: Potentiation of 45 uM cisplatin-induced toxicity in 1 uM cisplatin resistant human CAL27 cells at 1.5 uM pretreated for 48 hrs followed by 1 uM cisplatin treatment by MTT assay; format: functional
[13] = tested on: KYSE-510; experiment: Potentiation of 1 uM cisplatin-induced toxicity in 0.5 uM cisplatin resistant human KYSE-510 cells at 1 uM pretreated for 48 hrs followed by 0.5 uM cisplatin treatment by MTT assay; format: functional
[14] = tested on: KYSE-510; experiment: Potentiation of 8 uM cisplatin-induced toxicity in 0.5 uM cisplatin resistant human KYSE-510 cells at 1.5 uM pretreated for 48 hrs followed by 0.5 uM cisplatin treatment by MTT assay; format: functional
[15] = tested on: A2780; experiment: Potentiation of cisplatin-induced toxicity in cisplatin resistant human A2780 cells at 1 uM pretreated for 48 hrs followed by cisplatin treatment by MTT assay; format: functional
In short: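 Resistant sublines pretreated 48 h with 1 μM HDAC inhibitor, then cisplatin over a concentration range for 72 h; MTT viability read at 544/690 nm. Cisplatin IC50 from four-parameter logistic fit of pooled data (≥3 experiments, triplicate); shift factor = IC50 of cisplatin alone divided by IC50 of the combination.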

[16] = tested on: KYSE-510; experiment: Potentiation of 0.5 uM cisplatin-induced toxicity in 0.5 uM cisplatin resistant human KYSE-510 cells at 0.25 uM pretreated for 48 hrs followed by 0.5 uM cisplatin treatment by MTT assay; format: functional
[17] = target: Histone deacetylase; experiment: Inhibition of HDAC in cisplatin sensitive human CAL27 cells after 18 hrs by fluorescence assay; format: cell-based; conditions: cal-27
[18] = tested on: KYSE-510; experiment: Potentiation of 3.16 uM cisplatin-induced toxicity in 0.5 uM cisplatin resistant human KYSE-510 cells at 0.25 uM pretreated for 48 hrs followed by 0.5 uM cisplatin treatment by MTT assay; format: functional
[19] = tested on: KYSE-510; experiment: Potentiation of 8 uM cisplatin-induced toxicity in 0.5 uM cisplatin resistant human KYSE-510 cells at 0.5 uM pretreated for 48 hrs followed by 0.5 uM cisplatin treatment by MTT assay; format: functional
[20] = tested on: A2780; experiment: Potentiation of 20 uM cisplatin-induced toxicity in 5 uM cisplatin resistant human A2780 cells at 0.5 uM pretreated for 48 hrs followed by 5 uM cisplatin treatment by MTT assay; format: functional
[21] = tested on: MDA-MB-231; experiment: Potentiation of 10 uM cisplatin-induced toxicity in 1 uM cisplatin resistant human MDA-MB-231 cells at 1.5 uM pretreated for 48 hrs followed by 1 uM cisplatin treatment by MTT assay; format: functional
[22] = tested on: CAL-27; experiment: Potentiation of 10 uM cisplatin-induced toxicity in 1 uM cisplatin resistant human CAL27 cells at 0.5 uM pretreated for 48 hrs followed by 1 uM cisplatin treatment by MTT assay; format: functional
[23] = tested on: A2780; experiment: Potentiation of 1 uM cisplatin-induced toxicity in 5 uM cisplatin resistant human A2780 cells at 0.25 uM pretreated for 48 hrs followed by 5 uM cisplatin treatment by MTT assay; format: functional
[24] = tested on: MDA-MB-231; experiment: Potentiation of 10 uM cisplatin-induced toxicity in 1 uM cisplatin resistant human MDA-MB-231 cells at 1 uM pretreated for 48 hrs followed by 1 uM cisplatin treatment by MTT assay; format: functional
[25] = tested on: MDA-MB-231; experiment: Potentiation of 10 uM cisplatin-induced toxicity in 1 uM cisplatin resistant human MDA-MB-231 cells at 0.25 uM pretreated for 48 hrs followed by 1 uM cisplatin treatment by MTT assay; format: functional

IC50 [9]: 460 nM
IC50 [17]: 360 nM
SMILES: Cc1cc(C)cc(C(=O)NOCCCCCC(=O)NO)c1
Activity [1]: Dose-dependent effect
fractional inhibitory concentration index (FICI) [1]: 0.27
Activity [2]: Dose-dependent effect
fractional inhibitory concentration index (FICI) [2]: <0.2
Activity [3]: Dose-dependent effect
fractional inhibitory concentration index (FICI) [3]: 0.75
Activity [4]: Dose-dependent effect
Activity [5]: Dose-dependent effect
fractional inhibitory concentration index (FICI) [5]: 0.26
Activity [6]: Dose-dependent effect
fractional inhibitory concentration index (FICI) [6]: 0.12
Activity [7]: Dose-dependent effect
fractional inhibitory concentration index (FICI) [7]: 0.64
Activity [8]: Dose-dependent effect
fractional inhibitory concentration index (FICI) [8]: 0.97
Activity [10]: Dose-dependent effect
fractional inhibitory concentration index (FICI) [10]: <0.2
Activity [11]: Dose-dependent effect
fractional inhibitory concentration index (FICI) [11]: 0.2
Activity [12]: Dose-dependent effect
fractional inhibitory concentration index (FICI) [12]: 0.23
Activity [13]: Dose-dependent effect
fractional inhibitory concentration index (FICI) [13]: 0.05
Activity [14]: Dose-dependent effect
fractional inhibitory concentration index (FICI) [14]: 0.16
Activity [15]: Dose-dependent effect
fold change (FC) [15]: 4.02
Activity [16]: Dose-dependent effect
fractional inhibitory concentration index (FICI) [16]: 0.18
Activity [18]: Dose-dependent effect
fractional inhibitory concentration index (FICI) [18]: 0.18
Activity [19]: Dose-dependent effect
fractional inhibitory concentration index (FICI) [19]: 0.16
Activity [20]: Dose-dependent effect
fractional inhibitory concentration index (FICI) [20]: 0.58
Activity [21]: Dose-dependent effect
fractional inhibitory concentration index (FICI) [21]: 0.79
Activity [22]: Dose-dependent effect
fractional inhibitory concentration index (FICI) [22]: 0.41
Activity [23]: Dose-dependent effect
Activity [24]: Dose-dependent effect
fractional inhibitory concentration index (FICI) [24]: 0.85
Activity [25]: Dose-dependent effect
